The values that follow come from ChEMBL document CHEMBL4715802, “Novel Irreversible Agonists Acting at the A Adenosine Receptor” (J Med Chem, 2016).

The source made the active and inactive calls. No cut-off for these calls is given here.

The target in the first assay is T1, Adenosine receptor A1 (Homo sapiens) (UniProt P30542).
T1 sequence (whole entry): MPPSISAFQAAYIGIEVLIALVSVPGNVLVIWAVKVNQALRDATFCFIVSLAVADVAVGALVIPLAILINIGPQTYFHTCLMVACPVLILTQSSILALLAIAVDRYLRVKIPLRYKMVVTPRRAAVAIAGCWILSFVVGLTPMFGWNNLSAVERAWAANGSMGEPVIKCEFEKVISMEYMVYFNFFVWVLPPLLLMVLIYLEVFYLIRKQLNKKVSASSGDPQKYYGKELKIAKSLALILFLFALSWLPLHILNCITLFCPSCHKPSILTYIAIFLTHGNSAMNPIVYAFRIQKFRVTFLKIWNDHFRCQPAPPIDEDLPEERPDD
Kind of assay: Irreversible agonist activity at human adenosine A1 receptor expressed in Flp-In-CHO cells assessed as induction of positive change of cellular impedance at 1 uM incubated for 2 hrs by xCELLigence real-time cell analysis. The following applies: filed as agonist. It counts as cell-based. In short, it runs like this: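 A1AR-FlpInCHO cells were serum-starved for about 18 h and equilibrated for at least 1 h at 37°C. 1 µM agonist or vehicle was added and impedance was recorded at 15 s intervals. […] Three experiments in duplicate.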
Regarding `OC[C@H]1O[C@@H](n2cnc3c(NCCCCCCCCCCN=C=S)ncnc32)[C@H](O)[C@@H]1O`, the outcome was Active.
Same read-out and setting: the entry for `O=C(NCc1ccc(Nc2ncnc3c2ncn3[C@@H]2O[C@H](CO)[C@@H](O)[C@H]2O)cc1)c1ccc(S(=O)(=O)F)cc1` is “Active”.
Still for that read-out and setting: the value for `CCNC(=O)[C@H]1O[C@@H](n2cnc3c(N)ncnc32)[C@H](O)[C@@H]1O` was “Active”; that for `O=C(NCc1ccc(Nc2ncnc3c2ncn3[C@@H]2O[C@H](CO)[C@@H](O)[C@H]2O)cc1)C1=CC2C=CC1CC2` (stereo partly specified) was “Active”.

The target in another assay is T2, Adenosine receptor A1 (Homo sapiens, UniProt P30542).
T2 sequence (P30542 whole entry): T1 sequence (whole entry)
Kind of assay: Irreversible agonist activity at human adenosine A1 receptor expressed in Flp-In-CHO cells assessed as stimulation of ERK1/2 phosphorylation incubated for 5 mins. It counts as cell-based.
Conditions: not given
For `OC[C@H]1O[C@@H](n2cnc3c(NCCCCCCCCCCN=C=S)ncnc32)[C@H](O)[C@@H]1O`, the EC50 (commonly the midpoint of the concentration-response curve) is 79.4 nM.
Same read-out and setting: the figure for `O=C(NCc1ccc(Nc2ncnc3c2ncn3[C@@H]2O[C@H](CO)[C@@H](O)[C@H]2O)cc1)c1ccc(S(=O)(=O)F)cc1` is 1 nM; for `O=C(NCc1ccc(Nc2ncnc3c2ncn3[C@@H]2O[C@H](CO)[C@@H](O)[C@H]2O)cc1)C1=CC2C=CC1CC2` (stereo partly specified) it is 1.58 nM.

The subject of another assay is Flp-In-CHO. Kind of assay: Stimulation of ERK1/2 phosphorylation in Flp-In-CHO cells incubated for 5 mins. It counts as cell-based. The conditions noted are these: Cricetulus griseus. The gist of the method: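 A1AR-FlpInCHO cells were seeded at 4×10^4/well and serum-starved for about 18 h. Cells were stimulated with agonist for 5 min at 37°C, then lysed, and pERK1/2 was detected by SureFire. […] Curves were fitted for pEC50 and Emax. Three experiments in duplicate.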
Consider `OC[C@H]1O[C@@H](n2cnc3c(NCCCCCCCCCCN=C=S)ncnc32)[C@H](O)[C@@H]1O`, for which the result was inactive.
As to `O=C(NCc1ccc(Nc2ncnc3c2ncn3[C@@H]2O[C@H](CO)[C@@H](O)[C@H]2O)cc1)c1ccc(S(=O)(=O)F)cc1`, the outcome was inactive.
Same read-out and setting: the entry for `CCNC(=O)[C@H]1O[C@@H](n2cnc3c(N)ncnc32)[C@H](O)[C@@H]1O` is “inactive”.
Same read-out and setting: the entry for `O=C(NCc1ccc(Nc2ncnc3c2ncn3[C@@H]2O[C@H](CO)[C@@H](O)[C@H]2O)cc1)C1=CC2C=CC1CC2` (stereo partly specified) is “inactive”.

For a further assay, the target named is T1, Adenosine receptor A1 (Homo sapiens). Briefly: Irreversible agonist activity at human adenosine A1 receptor expressed in Flp-In-CHO cells assessed as induction of positive change of cellular impedance at 1 uM incubated for 1.5 hrs followed by addition of 1 uM A1AR selective antagonist SLV320 by xCELLigence real-time cell analysis. The format is cell-based. The conditions noted are these: filed as agonist. The gist of the method:
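A1AR-FlpInCHO cells were seeded at 4×10^4/well, serum-starved for about 18 h, and equilibrated in the impedance reader for at least 1 h at 37°C. Cells were exposed to 1 µM agonist and impedance was recorded every 15 s. After about 1.5–1.7 h, 1 µM SLV320 was added and recording continued. […] Three experiments in duplicate.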
In the case of `O=C(NCc1ccc(Nc2ncnc3c2ncn3[C@@H]2O[C@H](CO)[C@@H](O)[C@H]2O)cc1)c1ccc(S(=O)(=O)F)cc1`, the result was Active.

The next assay shares this target. Kind of assay: Binding affinity to human adenosine A1 receptor expressed in Flp-In-CHO cell membranes assessed as [3H]DPCPX binding level at 10 uM incubated for 1 hr followed by washing by liquid scintillation counting based equilibrium radioligand binding assay. The conditions noted are these: Cell membrane. The gist of the method: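 Membranes from A1AR-FlpInCHO cells were pre-incubated with 10 µM ligand in PBS with 1 unit ADA for 1 h at 37°C. They were then washed 3× with PBS, with 1 h at 37°C between washes, and resuspended in HME buffer. [3H]DPCPX at 0.1–12 nM was bound for 1 h at 37°C, filtered and β-counted. Nonspecific binding was defined with 1 µM SLV320. Results are expressed as % of buffer-pretreated Bmax, from three experiments in duplicate.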
For the compound `CCNC(=O)[C@H]1O[C@@H](n2cnc3c(N)ncnc32)[C@H](O)[C@@H]1O`, the Activity is 108%.

The same assay, now with this note: Cell membrane, filed as agonist.
On to `O=C(NCc1ccc(Nc2ncnc3c2ncn3[C@@H]2O[C@H](CO)[C@@H](O)[C@H]2O)cc1)c1ccc(S(=O)(=O)F)cc1`, for which the Activity was 16%.

The target is the same in the next assay. Briefly: Binding affinity to human adenosine A1 receptor expressed in Flp-In-CHO cell membranes assessed as basal [35S]GTP-gamma-S incorporation level at 10 uM incubated for 40 mins followed by washing by liquid scintillation counting. The following applies: Cell membrane. In short, it runs like this:
(§1)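 Membranes were pretreated with 10 µM ligand and washed as for the [3H]DPCPX assay. […] 300 pM [35S]GTPγS was then added for 40 min at 20°C, followed by filtration and counting. Values are normalised to NECA-stimulated vehicle-pretreated membranes.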
On the technique in general: Binding of GTPγS marks nucleotide exchange on a G protein.
Turning to `O=C(NCc1ccc(Nc2ncnc3c2ncn3[C@@H]2O[C@H](CO)[C@@H](O)[C@H]2O)cc1)c1ccc(S(=O)(=O)F)cc1`, the Activity turned out to be 134%.
Consider `CCNC(=O)[C@H]1O[C@@H](n2cnc3c(N)ncnc32)[C@H](O)[C@@H]1O`, for which the Activity was 57%.

For a further assay the target is unchanged. Briefly: Binding affinity to human adenosine A1 receptor expressed in NECA-pre-treated Flp-In-CHO cell membranes assessed as [35S]GTP-gamma-S incorporation level at 10 uM incubated for 40 mins followed by washing by liquid scintillation counting. The conditions noted are these: Cell membrane. In short, it runs like this:
as §1
As for `CCNC(=O)[C@H]1O[C@@H](n2cnc3c(N)ncnc32)[C@H](O)[C@@H]1O`, the Activity was 99%.

The same assay, now with this note: Cell membrane, filed as agonist.
For the compound `O=C(NCc1ccc(Nc2ncnc3c2ncn3[C@@H]2O[C@H](CO)[C@@H](O)[C@H]2O)cc1)c1ccc(S(=O)(=O)F)cc1`, the outcome was Active.

The target is the same in a further assay. Briefly: Binding affinity to human adenosine A1 receptor expressed in Sf9 cells assessed protein melting temperature at 10 uM incubated for 30 mins by Thermo-fluor assay. It counts as cell membranes. The conditions noted are these: Cell membrane, filed as agonist. The gist of the method:
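Human A1AR was purified from Sf9 cells in LMNG/CHS. 0.2 µg receptor was incubated with 10 µM compound for 20 h at 4°C in HEPES pH 7.5 buffer with ADA. CPM dye at 10 µM final was added for 30 min at rt. The sample was heated from 4 to 80°C in 3° steps, holding 90 s each, and fluorescence was read at 380/470 nm to derive Tm. Three experiments in duplicate.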
For the compound `O=C(NCc1ccc(Nc2ncnc3c2ncn3[C@@H]2O[C@H](CO)[C@@H](O)[C@H]2O)cc1)c1ccc(S(=O)(=O)F)cc1`, the Tm amounted to 46.7 °C.
Still for that read-out and setting: the figure for `CCNC(=O)[C@H]1O[C@@H](n2cnc3c(N)ncnc32)[C@H](O)[C@@H]1O` is 38.7 °C.

In a further assay the target is T2, Adenosine receptor A1. Kind of assay: Irreversible agonist activity at human adenosine A1 receptor expressed in Flp-In-CHO cells assessed as effect on forskolin-induced cAMP accumulation incubated for 30 mins by LANCE cAMP detection assay. The format is functional, cell-based.
Conditions: not given
In short, it runs like this:
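For Gi/o-coupled A1 or A3 FlpInCHO cells, cells were preincubated for 30 min at 37°C in stimulation buffer containing 10 µM rolipram. Agonist (10 pM–10 µM) was then added with 3 µM forskolin for 30 min at 37°C. The reaction was stopped with ethanol, cells were lysed, and cAMP was read by LANCE TR-FRET. Three to four experiments in duplicate.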
Regarding `O=C(NCc1ccc(Nc2ncnc3c2ncn3[C@@H]2O[C@H](CO)[C@@H](O)[C@H]2O)cc1)c1ccc(S(=O)(=O)F)cc1`, the EC50 was 0.912 nM.

The target in another assay is T3, Adenosine receptor A2b (Homo sapiens, UniProt P29275).
T3 sequence (P29275 whole entry): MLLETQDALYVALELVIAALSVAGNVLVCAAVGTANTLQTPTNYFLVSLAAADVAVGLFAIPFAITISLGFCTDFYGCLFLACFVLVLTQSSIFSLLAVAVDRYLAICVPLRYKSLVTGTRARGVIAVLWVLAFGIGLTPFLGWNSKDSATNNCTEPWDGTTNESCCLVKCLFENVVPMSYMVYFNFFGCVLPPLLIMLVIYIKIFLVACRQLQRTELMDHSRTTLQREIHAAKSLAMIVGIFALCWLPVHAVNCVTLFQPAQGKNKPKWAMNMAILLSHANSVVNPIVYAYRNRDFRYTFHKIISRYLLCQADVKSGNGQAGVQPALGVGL
Kind of assay: Irreversible agonist activity at human adenosine A2B receptor expressed in Flp-In-CHO cells assessed as effect on forskolin-induced cAMP accumulation incubated for 30 mins by LANCE cAMP detection assay.
Conditions: not given
It counts as functional, cell-based. In short, it runs like this:
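A2BAR-FlpInCHO cells in stimulation buffer with rolipram were exposed to agonist with no preincubation, then stopped with ethanol, lysed, and cAMP was detected by LANCE. Three to four experiments in duplicate.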
Background: Cyclic AMP is a second messenger, typically raised through Gs and lowered through Gi signalling.
`O=C(NCc1ccc(Nc2ncnc3c2ncn3[C@@H]2O[C@H](CO)[C@@H](O)[C@H]2O)cc1)c1ccc(S(=O)(=O)F)cc1`: the EC50 was 117 nM.

A further assay concerns the target T4, Adenosine receptor A3 (Homo sapiens, UniProt P0DMS8).
T4 sequence (P0DMS8 whole entry): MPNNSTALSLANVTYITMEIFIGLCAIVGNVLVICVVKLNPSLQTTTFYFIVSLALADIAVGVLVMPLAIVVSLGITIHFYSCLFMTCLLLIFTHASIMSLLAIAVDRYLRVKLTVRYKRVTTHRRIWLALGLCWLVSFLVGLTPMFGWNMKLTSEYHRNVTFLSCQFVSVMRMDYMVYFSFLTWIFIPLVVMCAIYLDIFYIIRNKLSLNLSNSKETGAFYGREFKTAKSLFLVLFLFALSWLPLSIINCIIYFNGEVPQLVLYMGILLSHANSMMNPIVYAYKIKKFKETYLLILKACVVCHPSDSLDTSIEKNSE
Kind of assay: Irreversible agonist activity at human adenosine A3 receptor expressed in Flp-In-CHO cells assessed as effect on forskolin-induced cAMP accumulation incubated for 30 mins by LANCE cAMP detection assay. The format is functional, cell-based.
Conditions: not given
The gist of the method:
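For Gi/o-coupled A1 or A3 FlpInCHO cells, cells were preincubated for 30 min at 37°C in stimulation buffer containing 10 µM rolipram. Agonist (10 pM–10 µM) was then added with 3 µM forskolin for 30 min at 37°C. The reaction was stopped with ethanol, cells were lysed, and cAMP was read by LANCE TR-FRET. […] Three to four experiments in duplicate.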
Regarding `O=C(NCc1ccc(Nc2ncnc3c2ncn3[C@@H]2O[C@H](CO)[C@@H](O)[C@H]2O)cc1)c1ccc(S(=O)(=O)F)cc1`, the EC50 is 135 nM.

Another assay has as its system Flp-In-CHO. Briefly: Effect on forskolin-induced cAMP accumulation in Flp-In-CHO cells incubated for 30 mins by LANCE cAMP detection assay. It counts as functional, cell-based. The following applies: Cricetulus griseus.
In the case of `O=C(NCc1ccc(Nc2ncnc3c2ncn3[C@@H]2O[C@H](CO)[C@@H](O)[C@H]2O)cc1)c1ccc(S(=O)(=O)F)cc1`, the outcome was inactive.
On the same count and under the same terms, the entry for `CCNC(=O)[C@H]1O[C@@H](n2cnc3c(N)ncnc32)[C@H](O)[C@@H]1O` is “inactive”.

The next assay has as its target T1, Adenosine receptor A1 (Homo sapiens). The conditions noted are these: Sf9, Cell membrane, filed as agonist, dose 10.0 µM, time 30.0 min.
On to `CCNC(=O)[C@H]1O[C@@H](n2cnc3c(N)ncnc32)[C@H](O)[C@@H]1O`, for which the thermal shift (ΔTm) (commonly the shift of the melting midpoint relative to a reference) was 4 °C.
